Screening results from PubChem BioAssay.
Most compounds without a hit are left out; they make up all but 2.5% or so of the library.
NadD inh: inhibitors of S. aureus NadD, primary screen, biochemical, colorimetric, uHTS; Nicotinate-nucleotide adenylyltransferase NadD (Staphylococcus aureus N315); 0.78% of 360,000 active; purified NadD enzyme, colorimetric absorbance read-out; inhibition, % at 20 µM; in the data active = inhibition above about 26%
GRK2 aptamer HTS: compounds blocking aptamer binding on GRK2 – biochemical, human GRK2, bead flow cytometry, HTS, primary screen. inhibition of aptamer binding, % at 10 µM. Beta-adrenergic receptor kinase 1 (Homo sapiens), P25098. 0.59% of 330,000 active. FAM-aptamer displacement from GRK2;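 active = inhibition of aptamer binding above 40%, roughly 3 SD of noise, on plates passing a quality check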;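 also: median bead fluorescence of bound FAM aptamer so fluorescent compounds give negative values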
SENP1 FRET inh: human SENP1 catalytic domain inhibitors, primary screen, biochemical, FRET, uHTS | recombinant SENP1 catalytic domain, CyPet-SUMO1-YPet FRET cleavage | 0.21% of 360,000 active | inhibition, % at 10 µM | AID 624204, 2012;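 active = inhibition at least 30% at 10 µM, raw YFP signal under a set limit, fluorescence ratio 0.5 to 1.5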;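 also: 0% = enzyme with DMSO and 100% = no enzyme wells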
Target sequence (Q9P0U3 419-644 limits assumed): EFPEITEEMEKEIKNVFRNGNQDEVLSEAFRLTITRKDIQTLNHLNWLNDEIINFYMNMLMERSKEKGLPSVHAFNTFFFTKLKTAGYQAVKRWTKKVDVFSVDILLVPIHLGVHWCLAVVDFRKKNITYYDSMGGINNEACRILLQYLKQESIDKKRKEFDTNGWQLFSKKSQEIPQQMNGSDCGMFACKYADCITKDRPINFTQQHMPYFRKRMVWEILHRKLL
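Material: hSENP1 catalytic domain, recombinant; medium: Tris pH 8 with BME, BSA, NP40 and catalase; compound: single concentration of 10 µM compound, 0.5% DMSO final; technique: FRET read of cyan and yellow fluorescence; timing: 50 min enzyme reaction, room temperature, light-protected; reagent: SFCypet-SUMO1-SFYpet substrate at 25 nM; control set: no-enzyme low, enzyme-DMSO high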
Beta2AR agonist: beta2AR agonists driving receptor internalization, primary screen, cell-based, FAP fluorogen, flow cytometry | Am2.2-beta2AR cells | AID 504454, 2011 | 0.43% of 340,000 active | Beta-2 adrenergic receptor (Homo sapiens), P07550 | response, % (test concentration not listed);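 active = response above a set limit, near 3 SD of response in nonfluorescent compounds, cut at about 42% in these data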
Target sequence (P07550 whole entry, looked up): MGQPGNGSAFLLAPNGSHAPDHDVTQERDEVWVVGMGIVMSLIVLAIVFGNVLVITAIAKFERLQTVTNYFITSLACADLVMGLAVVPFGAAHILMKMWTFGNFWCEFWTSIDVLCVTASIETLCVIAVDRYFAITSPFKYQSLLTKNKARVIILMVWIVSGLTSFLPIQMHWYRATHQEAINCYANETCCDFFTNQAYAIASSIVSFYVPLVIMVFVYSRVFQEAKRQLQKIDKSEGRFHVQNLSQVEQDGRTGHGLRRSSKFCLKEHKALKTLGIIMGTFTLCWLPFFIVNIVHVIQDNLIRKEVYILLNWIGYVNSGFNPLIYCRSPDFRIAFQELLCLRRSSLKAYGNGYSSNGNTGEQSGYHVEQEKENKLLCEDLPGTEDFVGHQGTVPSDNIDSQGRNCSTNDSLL
ABHD5 PLIN5 PPI: ABHD5-PLIN5 interaction inhibitors, primary screen, cell lysate, split luciferase complementation, luminescence. Perilipin-5 (Homo sapiens) + 1-acylglycerol-3-phosphate O-acyltransferase ABHD5 (Homo …. Split G. princeps luciferase complementation, 4 h. inhibition, % at 4 µM. 0.78% of 360,000 active. AID 602281, 2012;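 active = inhibition above the mean inhibition across every tested compound plus 3 SD, cut at about 22% in these data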;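 also: 0% = DMSO only wells and the 100% control is not disclosed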
ABHD5-PLIN5 conf: ABHD5-PLIN5 interaction inhibitors, confirmation, biochemical, luminescence; 67% of 2,200 active; inhibition, % at 4 µM; shares compounds with ABHD5 PLIN5 PPI; in the data active = inhibition above about 23%;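 also: 0% = DMSO vehicle wells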
HNF4 counter: HNF4 dimerization inhibitors, counter-screen for ABHD5-PLIN5 interaction inhibitor project, biochemical, split-luciferase complementation, luminescence; inhibition, % at 4 µM; 77% of 2,200 active; shares compounds with ABHD5 PLIN5 PPI;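 active = mean inhibition across replicate wells exceeding the computed hit threshold, cut at about 13% in these data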;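 also: light from luciferase halves that rejoin when HNF4 fusion proteins dimerize; 0% = DMSO only wells and the 100% control is not given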
The depositor's hits bear a star; ! = not confirmed by another sample.

CCN(CC(=O)NC(C)(C)C)C(=O)c1cccc(S(=O)(=O)N2CC3(C)CC2CC(C)(C)C3)c1 (stereo not drawn) was read as NadD inh 3, SENP1 FRET inh 3 and ABHD5 PLIN5 PPI 1.
Screening CCOc1ccc(C(C)=O)cc1N1C(=O)C2C3C=CC(O3)C2C1=O (stereo not drawn) returned NadD inh -5, GRK2 aptamer HTS 0, SENP1 FRET inh 3, Beta2AR agonist 8, ABHD5 PLIN5 PPI 30*, ABHD5-PLIN5 conf 17 and HNF4 counter 80*.
Cc1ccc(C)c(S(=O)(=O)NCc2ccc3c(c2)OCO3)c1 was read as NadD inh -8, GRK2 aptamer HTS 0, SENP1 FRET inh -2, Beta2AR agonist -6 and ABHD5 PLIN5 PPI -2.
`CCc1nc2c(sc3nc4c(cc32)COC(C)(C)C4)c(=O)n1Cc1ccco1` gave NadD inh 13, GRK2 aptamer HTS 2, SENP1 FRET inh -4, Beta2AR agonist 5, ABHD5 PLIN5 PPI 28*, ABHD5-PLIN5 conf 21 and HNF4 counter 36*.
CCc1ncc(CN2CCCC(C(=O)Nc3cccc(-c4ccc(F)cc4)c3)C2)cn1 (stereo not drawn) was read as NadD inh -1, GRK2 aptamer HTS 0, SENP1 FRET inh -1, Beta2AR agonist -17 and ABHD5 PLIN5 PPI 7.
`Cc1ccc(-c2nn(-c3ccccc3)cc2CN(Cc2ccccc2)C(=O)c2ccco2)o1` gave NadD inh 9, GRK2 aptamer HTS 0, SENP1 FRET inh -4, Beta2AR agonist 24, ABHD5 PLIN5 PPI 38*, ABHD5-PLIN5 conf 15 and HNF4 counter 21*.
Screening O=C1COc2ccc(NC(=O)c3ccccc3C(=O)O)cc2N1 returned NadD inh -2, GRK2 aptamer HTS 0, SENP1 FRET inh 1, Beta2AR agonist -4 and ABHD5 PLIN5 PPI -8.
O=C(Nc1nnc(-c2ccc3c(c2)CCCC3)o1)c1c(F)cccc1F was read as NadD inh 15, GRK2 aptamer HTS 0, SENP1 FRET inh 1, Beta2AR agonist 8 and ABHD5 PLIN5 PPI 1.
Screening CCN1/C(=C/c2ccc3ccccc3[n+]2CC)C=Cc2ccccc21 returned NadD inh 11, GRK2 aptamer HTS 14, SENP1 FRET inh 63*, Beta2AR agonist -771, ABHD5 PLIN5 PPI 41*, ABHD5-PLIN5 conf 55* and HNF4 counter 53*.
For Cc1ccc(NC(=O)CC2S/C(=N/N=C/c3c[nH]c4ccccc34)NC2=O)cc1 (stereo not drawn) the results were NadD inh 9, GRK2 aptamer HTS 2, SENP1 FRET inh 1, Beta2AR agonist -2, ABHD5 PLIN5 PPI 26*, ABHD5-PLIN5 conf 16 and HNF4 counter 14*.
O=C1OCCN1N1CCOC1=O was read as NadD inh 0, SENP1 FRET inh -1, Beta2AR agonist 4 and ABHD5 PLIN5 PPI 7.
Screening CC(=O)C1CCC2C3CCC4=CC(=O)CC[C@]4(C)[C@@]3(F)C(O)C[C@]12C (stereo partly drawn) returned NadD inh -6, GRK2 aptamer HTS 0, SENP1 FRET inh 2, Beta2AR agonist -15 and ABHD5 PLIN5 PPI -1.
COc1ccccc1NC(=O)c1ccccc1N(Cc1ccccc1)S(C)(=O)=O was read as NadD inh 1, GRK2 aptamer HTS 0, SENP1 FRET inh 0, Beta2AR agonist 6 and ABHD5 PLIN5 PPI -1.
Screening CCOC(=O)C(=Cc1c[nH]c2ccc(S(=O)(=O)N(C)C)cc12)C(=O)OCC returned NadD inh -5, GRK2 aptamer HTS 0, SENP1 FRET inh 0, Beta2AR agonist 19, ABHD5 PLIN5 PPI 52*, ABHD5-PLIN5 conf 63* and HNF4 counter 58*.
COc1cc2c(cc1NC(=O)c1ccc(C)c([N+](=O)[O-])c1)oc1ccccc12 was read as NadD inh 1, GRK2 aptamer HTS 0, SENP1 FRET inh 0, Beta2AR agonist 7 and ABHD5 PLIN5 PPI 3.
`COc1ccc(NS(=O)(=O)c2ccc3c(c2)CCC(=O)N3)cc1O` gave NadD inh 2, SENP1 FRET inh 1, Beta2AR agonist 1 and ABHD5 PLIN5 PPI -6.
Screening O=C(/C=C/c1ccccc1O)c1ccccc1 returned NadD inh -5, SENP1 FRET inh 2, Beta2AR agonist 15, ABHD5 PLIN5 PPI 29*, ABHD5-PLIN5 conf 79* and HNF4 counter 64*.
Screening CCOC(=O)c1ccc(NC(=O)c2nc(S(=O)(=O)Cc3ccccc3)ncc2Cl)cc1 returned NadD inh -1, GRK2 aptamer HTS 0, SENP1 FRET inh 2, Beta2AR agonist 15, ABHD5 PLIN5 PPI 49*, ABHD5-PLIN5 conf 92* and HNF4 counter 92*.
`Cc1ccc2c(c1C)-c1c(ccc(C)c1C)C(=O)C2=O` gave NadD inh 0, SENP1 FRET inh 3, Beta2AR agonist 14, ABHD5 PLIN5 PPI 52*, ABHD5-PLIN5 conf 43* and HNF4 counter 69*.
Screening CC1CCCC(NC(=O)CCNC(=O)c2ccc([N+](=O)[O-])cc2)C1C (stereo not drawn) returned NadD inh -11, GRK2 aptamer HTS 0, SENP1 FRET inh 0, Beta2AR agonist 1 and ABHD5 PLIN5 PPI 9.
For Cc1nc2ccccc2n1CC(O)Cn1c2ccccc2c2ccccc21 (stereo not drawn) the results were NadD inh 12, GRK2 aptamer HTS 0, SENP1 FRET inh 5, Beta2AR agonist 25, ABHD5 PLIN5 PPI 29*, ABHD5-PLIN5 conf 9 and HNF4 counter 25*.
Cc1cccc2sc(N(CCCN(C)C)C(=O)c3ccc(Cl)s3)nc12 was read as NadD inh -7, GRK2 aptamer HTS 3, SENP1 FRET inh -2, Beta2AR agonist 10, ABHD5 PLIN5 PPI 25*, ABHD5-PLIN5 conf 16 and HNF4 counter 8.
For CC(C)c1ccc(/C=C(\c2nc3ccccc3[nH]2)S(=O)(=O)c2ccccc2)cc1 the results were NadD inh 7, GRK2 aptamer HTS 14, SENP1 FRET inh -3, Beta2AR agonist 42*, ABHD5 PLIN5 PPI 75*, ABHD5-PLIN5 conf 90* and HNF4 counter 72*.
`COc1ccc(-n2sc3ccc(F)cc3c2=O)cc1` gave NadD inh -2, GRK2 aptamer HTS 0, SENP1 FRET inh 0, Beta2AR agonist 2, ABHD5 PLIN5 PPI 86*, ABHD5-PLIN5 conf 93* and HNF4 counter 120*.
